In series [1] the target is rTbHK1 (recombinant T. brucei hexokinase 1). Briefly: rTbHK1 enzyme inhibition assay. The series is classed as biochemical, Trypanosoma brucei. Conditions: read-out: TbHK1 IC50; dose-response. The gist of the method:
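Recombinant TbHK1 was expressed in and isolated from Escherichia coli or yeast. The purified enzyme was tested in triplicate for percent inhibition at 10 μM test compound. IC50 was taken as the concentration giving 50% inhibition of TbHK1 activity.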

Series [2] relates to BSF T. brucei. Description: Growth inhibition of BSF T. brucei cultures. Conditions: for EC50: read-out: BSF EC50, dose-response in triplicate, 384-well format. The series is classed as cell-based, Trypanosoma brucei. In short, it runs like this: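 Bloodstream-form T. brucei cultures were treated in triplicate with test compound at 10 μM, with DMSO vehicle as negative control and a reference inhibitor as positive control on each plate. Percent growth inhibition was calculated against DMSO-treated parasites on the same plate. Compounds giving >50% inhibition at 10 μM went to triplicate dose-response curves, and the EC50 was fitted as the concentration killing 50% of parasites.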

The target in series [3] is rTbHK1 (recombinant T. brucei hexokinase 1). Conditions: read-out: rTbHK1 IC50; initial round of SAR study; cited from earlier work.
Series [4] deals with BSF T. brucei. Conditions: cited from earlier work.
For series [5], the system named is mammalian hexokinase. Conditions: cited from earlier work.
Series [6] deals with human cell lines. Conditions: cited from earlier work.

Like-named read-outs stand apart in the source and are kept apart here.

Regarding `CC(C)(C)c1ccc(C(=O)Nc2cc(Cl)c(Br)cc2C(=O)O)cc1` [Compound 2], the IC50 (usually the point on the concentration scale where inhibition reaches its midpoint) is 0.98 ± 0.067 µM in series [1] and 0.98 ± 0.07 µM in series [3]. The “%BSF Growth Inhibition (10 μM)” value in series [2] (10 μM, triplicate, vs DMSO controls) is given as 6.9 ± 3.0%. Besides, the EC50 (in general, the concentration giving half of the maximal effect) in series [2] was over 10 µM. The “Trypanocidal activity against whole-cell BSF parasites (result in words)” value in series [4] is recorded as “not an effective trypanocide”. Besides, the “Impact on a mammalian hexokinase” value in series [5] was “no impact”. Further, in series [6], the “Toxicity toward human cell lines” value was “no appreciable toxicity”.
With `N=C(N)c1ccc(OCCCCCOc2ccc(C(=N)N)cc2)cc1` [pentamadine], the EC50 in series [2] was determined as 0.003 ± 0.001 µM.
